The values below come from ChEMBL document CHEMBL1150818, “Antimalarial, antiviral, and antitoxoplasmosis norsesterterpene peroxide acids from the Red Sea sponge Diacarnus erythraeanus” (J Nat Prod, 2001).

≈ marks a conversion by molar mass, not a printed value.

For series [1], the system named is Plasmodium falciparum. The series can be described thus: Antimalarial activity against Plasmodium falciparum W2. The format is functional, organism-based.
For series [2], the system named is Plasmodium falciparum. The series can be described thus: Antimalarial activity against Plasmodium falciparum D6. The format is functional, organism-based.
The test system of series [3] is Human alphaherpesvirus 1. Nature of the series: Antiviral activity against HSV1 infected african green monkey Vero cells assessed as inhibition of viral-induced cytopathic effect. To be noted: Human alphaherpesvirus 1, Vero; read-out: ED50 (the source's name). The format is functional. The gist of the method: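 Simplified plaque reduction assay: serial dilutions of test compounds with herpes simplex type 1 virus in Vero African green monkey kidney cell cultures in 96-well trays.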

The subject of series [4] is Plasmodium falciparum. The series can be described thus: Antimalarial activity against Plasmodium falciparum W2 at 80 ug/mL. The format is functional, organism-based.
In series [5] the test system is Vero. The series can be described thus: Cytotoxicity against african green monkey Vero cells. In kind it is cell-based. To be noted: Chlorocebus sabaeus. Summed up: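 Cytotoxicity taken from the same HSV-1 plaque cultures: concentration causing half-maximal loss of uninfected Vero cells from the monolayer surrounding plaques.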
In series [6] the test system is Plasmodium falciparum. The series can be described thus: Antimalarial activity against Plasmodium falciparum D6 at 80 ug/mL. The format is functional, organism-based.
The subject of series [7] is Toxoplasma gondii. Nature of the series: Antiparasitic activity against Toxoplasma gondii infected in mouse L929 cells at 10 uM after 24 hrs by [3H]uracil incorporation assay relative to control. The format is functional.
Series [8] deals with Toxoplasma gondii. The series can be described thus: Antiparasitic activity against Toxoplasma gondii infected in mouse L929 cells at 10 uM after 48 hrs by [3H]uracil incorporation assay relative to control. The format is functional.
In series [9] the test system is L929. Nature of the series: Toxicity against mouse L929 cells at 0.010 uM after 24 hrs by MTT assay relative to control. To be noted: l929, 24 h, 0.01 µM. In kind it is cell-based. Summed up:
(§1)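 Host-cell toxicity for HFF and L929 cells determined by MTT cell proliferation assay; expressed as percent of control.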

Series [10] deals with HFF. The series can be described thus: Toxicity against HFF cells at 0.10 uM after 48 hrs by MTT assay relative to control. In kind it is cell-based. To be noted: human, 0.1 µM. The gist of the method:
as §1

Series [11] has as its system Toxoplasma gondii. Nature of the series: Antiparasitic activity against Toxoplasma gondii infected in mouse L929 cells at 0.1 uM after 24 hrs by [3H]uracil incorporation assay relative to control. The format is functional.
In series [12] the test system is L929. Nature of the series: Toxicity against mouse L929 cells at 0.010 uM after 48 hrs by MTT assay relative to control. In kind it is cell-based. To be noted: l929, 48 h, 0.01 µM. The gist of the method: as §1
Series [13] concerns Toxoplasma gondii. The series can be described thus: Antiparasitic activity against Toxoplasma gondii infected in HFF cells at 0.1 uM after 24 hrs by [3H]uracil incorporation assay relative to control. In kind it is functional.
In series [14] the test system is Toxoplasma gondii. Nature of the series: Antiparasitic activity against Toxoplasma gondii infected in HFF cells at 0.01 uM after 24 hrs by [3H]uracil incorporation assay relative to control. In kind it is functional.
In series [15] the test system is Toxoplasma gondii. The series can be described thus: Antiparasitic activity against Toxoplasma gondii infected in mouse L929 cells at 0.01 uM after 24 hrs by [3H]uracil incorporation assay relative to control. In kind it is functional.
The test system of series [16] is Toxoplasma gondii. The series can be described thus: Antiparasitic activity against Toxoplasma gondii infected in mouse L929 cells at 1 uM after 24 hrs by [3H]uracil incorporation assay relative to control. In kind it is functional.
The subject of series [17] is L929. Nature of the series: Toxicity against mouse L929 cells at 1 uM after 24 hrs by MTT assay relative to control. In kind it is cell-based. To be noted: l929, 24 h. The gist of the method:
as §1

The subject of series [18] is Toxoplasma gondii. Nature of the series: Antiparasitic activity against Toxoplasma gondii infected in HFF cells at 10 uM after 48 hrs by [3H]uracil incorporation assay relative to control. In kind it is functional.
For series [19], the system named is L929. The series can be described thus: Toxicity against mouse L929 cells at 0.10 uM after 48 hrs by MTT assay relative to control. In kind it is cell-based. To be noted: l929, 48 h, 0.1 µM. Summed up: as §1
The test system of series [20] is Toxoplasma gondii. Nature of the series: Antiparasitic activity against Toxoplasma gondii infected in HFF cells at 0.01 uM after 48 hrs by [3H]uracil incorporation assay relative to control. The format is functional.
Series [21] deals with HFF. Nature of the series: Toxicity against HFF cells at 10 uM after 24 hrs by MTT assay relative to control. In kind it is cell-based. To be noted: human. The gist of the method: as §1
A short description of series [22]: Selectivity index, ratio of IC50 for african green monkey (Cercopithecus aethiops) Vero cells to IC50 for Plasmodium falciparum D6. In kind it is toxicity, cell-based. To be noted: read-out: Ratio IC50.
For series [23], the system named is L929. Nature of the series: Toxicity against mouse L929 cells at 0.10 uM after 24 hrs by MTT assay relative to control. In kind it is cell-based. To be noted: l929, 24 h, 0.1 µM. Summed up:
as §1

Series [24] concerns HFF. The series can be described thus: Toxicity against HFF cells at 1 uM after 48 hrs by MTT assay relative to control. To be noted: human. The format is cell-based. The gist of the method:
as §1

For series [25], the system named is HFF. The series can be described thus: Toxicity against HFF cells at 0.010 uM after 48 hrs by MTT assay relative to control. To be noted: human, 0.01 µM. In kind it is cell-based. Summed up: as §1
For series [26], the system named is HFF. Nature of the series: Toxicity against HFF cells at 10 uM after 48 hrs by MTT assay relative to control. In kind it is cell-based. To be noted: human. The gist of the method: as §1
Series [27] has as its system Toxoplasma gondii. Nature of the series: Antiparasitic activity against Toxoplasma gondii infected in mouse L929 cells at 0.1 uM after 48 hrs by [3H]uracil incorporation assay relative to control. The format is functional.
In series [28] the test system is HFF. The series can be described thus: Toxicity against HFF cells at 1 uM after 24 hrs by MTT assay relative to control. In kind it is cell-based. To be noted: human. The gist of the method: as §1
In series [29] the test system is Toxoplasma gondii. The series can be described thus: Antiparasitic activity against Toxoplasma gondii infected in HFF cells at 10 uM after 24 hrs by [3H]uracil incorporation assay relative to control. In kind it is functional.
In series [30] the test system is Toxoplasma gondii. The series can be described thus: Antiparasitic activity against Toxoplasma gondii infected in mouse L929 cells at 0.01 uM after 48 hrs by [3H]uracil incorporation assay relative to control. The format is functional.
Series [31] has as its system Toxoplasma gondii. Nature of the series: Antiparasitic activity against Toxoplasma gondii infected in HFF cells at 1 uM after 24 hrs by [3H]uracil incorporation assay relative to control. In kind it is functional.
For series [32], the system named is L929. The series can be described thus: Toxicity against mouse L929 cells at 1 uM after 48 hrs by MTT assay relative to control. The format is cell-based. To be noted: l929, 48 h. The gist of the method:
as §1

The nature of series [33]: Selectivity index, ratio of IC50 for african green monkey (Cercopithecus aethiops) Vero cells to IC50 for Plasmodium falciparum W2. In kind it is toxicity, cell-based. To be noted: read-out: Ratio IC50.
For series [34], the system named is Toxoplasma gondii. The series can be described thus: Antiparasitic activity against Toxoplasma gondii infected in HFF cells at 1 uM after 48 hrs by [3H]uracil incorporation assay relative to control. In kind it is functional.
For series [35], the system named is Toxoplasma gondii. Nature of the series: Antiparasitic activity against Toxoplasma gondii infected in mouse L929 cells at 1 uM after 48 hrs by [3H]uracil incorporation assay relative to control. The format is functional.
Series [36] concerns HFF. The series can be described thus: Toxicity against HFF cells at 0.010 uM after 24 hrs by MTT assay relative to control. In kind it is cell-based. To be noted: human, 0.01 µM. Summed up:
as §1

Series [37] deals with L929. The series can be described thus: Toxicity against mouse L929 cells at 10 uM after 24 hrs by MTT assay relative to control. In kind it is cell-based. To be noted: l929, 24 h. Summed up: as §1
Series [38] concerns Toxoplasma gondii. Nature of the series: Antiparasitic activity against Toxoplasma gondii infected in HFF cells at 0.1 uM after 48 hrs by [3H]uracil incorporation assay relative to control. The format is functional.
Series [39] has as its system HFF. Nature of the series: Toxicity against HFF cells at 0.10 uM after 24 hrs by MTT assay relative to control. In kind it is cell-based. To be noted: human, 0.1 µM. Summed up: as §1
Series [40] has as its system L929. The series can be described thus: Toxicity against mouse L929 cells at 10 uM after 48 hrs by MTT assay relative to control. To be noted: l929, 48 h. In kind it is cell-based. The gist of the method: as §1

Turning to `C=C1CCC[C@H]2[C@](C)(CC[C@]3(C)CC[C@H]([C@@H](C)C(=O)O)OO3)[C@@H](C)CC[C@]12C` [SIGMOSCEPTRELLIN A], the IC50 in series [1] amounted to 0.42 µg/mL (≈ 1.07 µM); in [2] it was 0.47 µg/mL (≈ 1.2 µM).

With `CC(=O)CCCC(C)(C)C(=O)CC/C(C)=C/CC[C@@]1(C)CC[C@H]([C@H](C)C(=O)O)OO1` [AIKUPIKOXIDE A], the EC50 in [3] came to 30 µg/mL (≈ 70.7 µM). The results for the IC50 result in series [4], in series [5] and in series [6] were “Not Active”, 60 µg/mL (≈ 141 µM) and “Not Active”, respectively.

On to `C=C1CCC[C@@H]2[C@@H](CC[C@@]3(C)CC[C@H]([C@H](C)C(=O)O)OO3)[C@H](C)CC[C@@]12C` [SIGMOSCEPTRELLIN B], for which the Activity in [7] was 96.62%; in series [8] it was 100%; in series [9], 0%; in [10], 5.56%; in [11], 18.61%; in series [12], 0%. In addition, the Activity in series [13] stood at 84.72%; in series [14], 0%; in series [15], 0%; in series [16] it was 91.88%; in series [17], 60.48%; in series [18], 100%. Besides, the Activity is 0% in [19]; 37.57% in [20]; 87.41% in series [21]; 0% in series [23]; 64.37% in [24]; 0% in series [25]. For the same molecule, the Activity in series [26] is 94.65%; in series [27], 35.17%; in [28], 86.81%; in [29], 94.91%; in series [30], 24.15%; in series [31], 96.49%. Also, the Activity in [32] worked out at 91.21%; in series [34], 100%; in series [35], 98.82%; in series [36] it was 0%; in series [37] it was 92.96%; in series [38], 98.32%. The Activity in [39] is reported as 0%; in series [40], 91.05%. Also, the IC50 in series [1] is 3.4 µg/mL (≈ 8.98 µM); in series [2] it was 1.2 µg/mL (≈ 3.17 µM); in series [5], 2.5 µg/mL (≈ 6.6 µM). For the same molecule, the values for the selectivity ratio in series [22] and in series [33] were more than 2.7 and more than 1, respectively.

Consider `CC1=C(CC/C(C)=C/CC[C@@]2(C)CC[C@@H]([C@@H](C)C(=O)O)OO2)C(C)(C)CCC1` [MUQUBILIN], for which the Activity worked out at 87.84% in [7]; 100% in series [8]; 0% in series [9]; 0.94% in [10]; 58.35% in series [11]; 0% in series [12]. Also, the Activity in series [13] was 84%; in series [14], 3.16%; in series [15], 33.85%; in [16], 84.03%; in series [17], 66.3%; in series [18], 100%. Further, the Activity in series [19] came out at 0%; in series [20], 0%; in series [21], 85.85%; in series [23] it was 0%; in series [24] it was 85.93%; in series [25], 0%. Besides, the Activity was determined as 84.73% in series [26]; 46.3% in [27]; 86.15% in [28]; 91.72% in series [29]; 0% in series [30]; 86.18% in series [31]. In addition, the Activity in [32] came to 83.36%; in series [34], 87.94%; in [35], 96.77%; in series [36], 0%; in [37], 93%; in series [38], 62.88%. Besides, the Activity in [39] stood at 7.15%; in series [40], 94.9%. In addition, the IC50 in [1] was more than 4.76 µg/mL; in series [2], 2.9 µg/mL (≈ 7.39 µM); in [5], 30 µg/mL (≈ 76.4 µM). Besides, the EC50 in series [3] turned out to be 7.5 µg/mL (≈ 19.1 µM). Also, the figures for the selectivity ratio in [22] and in series [33] were more than 1.6 and more than 1, respectively.
